Screens deposited in PubChem BioAssay by several laboratories.
Calpain2 inh – calpain II (pig) inhibition. purified calpain II, fluorogenic peptide substrate, 30 min. inhibition, % at 16 µM. 220,000 compounds, 0.37% hits. AID 1236;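 active = inhibition above about 50%, limit read from the data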
FAS TE block – blocks the thioesterase domain of human fatty acid synthase; P49327; recombinant FAS-TE, OMFH fluorogenic substrate, fluorescence endpoint; inhibition, % at 15 µM; 360,000 compounds, 0.67% hits; AID 602261;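 active = compounds whose normalised, plate-corrected inhibition of enzyme fluorescence in the single-dose primary screen is 50% or more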
Target sequence (P49327 whole entry, looked up, the tested form may be a part): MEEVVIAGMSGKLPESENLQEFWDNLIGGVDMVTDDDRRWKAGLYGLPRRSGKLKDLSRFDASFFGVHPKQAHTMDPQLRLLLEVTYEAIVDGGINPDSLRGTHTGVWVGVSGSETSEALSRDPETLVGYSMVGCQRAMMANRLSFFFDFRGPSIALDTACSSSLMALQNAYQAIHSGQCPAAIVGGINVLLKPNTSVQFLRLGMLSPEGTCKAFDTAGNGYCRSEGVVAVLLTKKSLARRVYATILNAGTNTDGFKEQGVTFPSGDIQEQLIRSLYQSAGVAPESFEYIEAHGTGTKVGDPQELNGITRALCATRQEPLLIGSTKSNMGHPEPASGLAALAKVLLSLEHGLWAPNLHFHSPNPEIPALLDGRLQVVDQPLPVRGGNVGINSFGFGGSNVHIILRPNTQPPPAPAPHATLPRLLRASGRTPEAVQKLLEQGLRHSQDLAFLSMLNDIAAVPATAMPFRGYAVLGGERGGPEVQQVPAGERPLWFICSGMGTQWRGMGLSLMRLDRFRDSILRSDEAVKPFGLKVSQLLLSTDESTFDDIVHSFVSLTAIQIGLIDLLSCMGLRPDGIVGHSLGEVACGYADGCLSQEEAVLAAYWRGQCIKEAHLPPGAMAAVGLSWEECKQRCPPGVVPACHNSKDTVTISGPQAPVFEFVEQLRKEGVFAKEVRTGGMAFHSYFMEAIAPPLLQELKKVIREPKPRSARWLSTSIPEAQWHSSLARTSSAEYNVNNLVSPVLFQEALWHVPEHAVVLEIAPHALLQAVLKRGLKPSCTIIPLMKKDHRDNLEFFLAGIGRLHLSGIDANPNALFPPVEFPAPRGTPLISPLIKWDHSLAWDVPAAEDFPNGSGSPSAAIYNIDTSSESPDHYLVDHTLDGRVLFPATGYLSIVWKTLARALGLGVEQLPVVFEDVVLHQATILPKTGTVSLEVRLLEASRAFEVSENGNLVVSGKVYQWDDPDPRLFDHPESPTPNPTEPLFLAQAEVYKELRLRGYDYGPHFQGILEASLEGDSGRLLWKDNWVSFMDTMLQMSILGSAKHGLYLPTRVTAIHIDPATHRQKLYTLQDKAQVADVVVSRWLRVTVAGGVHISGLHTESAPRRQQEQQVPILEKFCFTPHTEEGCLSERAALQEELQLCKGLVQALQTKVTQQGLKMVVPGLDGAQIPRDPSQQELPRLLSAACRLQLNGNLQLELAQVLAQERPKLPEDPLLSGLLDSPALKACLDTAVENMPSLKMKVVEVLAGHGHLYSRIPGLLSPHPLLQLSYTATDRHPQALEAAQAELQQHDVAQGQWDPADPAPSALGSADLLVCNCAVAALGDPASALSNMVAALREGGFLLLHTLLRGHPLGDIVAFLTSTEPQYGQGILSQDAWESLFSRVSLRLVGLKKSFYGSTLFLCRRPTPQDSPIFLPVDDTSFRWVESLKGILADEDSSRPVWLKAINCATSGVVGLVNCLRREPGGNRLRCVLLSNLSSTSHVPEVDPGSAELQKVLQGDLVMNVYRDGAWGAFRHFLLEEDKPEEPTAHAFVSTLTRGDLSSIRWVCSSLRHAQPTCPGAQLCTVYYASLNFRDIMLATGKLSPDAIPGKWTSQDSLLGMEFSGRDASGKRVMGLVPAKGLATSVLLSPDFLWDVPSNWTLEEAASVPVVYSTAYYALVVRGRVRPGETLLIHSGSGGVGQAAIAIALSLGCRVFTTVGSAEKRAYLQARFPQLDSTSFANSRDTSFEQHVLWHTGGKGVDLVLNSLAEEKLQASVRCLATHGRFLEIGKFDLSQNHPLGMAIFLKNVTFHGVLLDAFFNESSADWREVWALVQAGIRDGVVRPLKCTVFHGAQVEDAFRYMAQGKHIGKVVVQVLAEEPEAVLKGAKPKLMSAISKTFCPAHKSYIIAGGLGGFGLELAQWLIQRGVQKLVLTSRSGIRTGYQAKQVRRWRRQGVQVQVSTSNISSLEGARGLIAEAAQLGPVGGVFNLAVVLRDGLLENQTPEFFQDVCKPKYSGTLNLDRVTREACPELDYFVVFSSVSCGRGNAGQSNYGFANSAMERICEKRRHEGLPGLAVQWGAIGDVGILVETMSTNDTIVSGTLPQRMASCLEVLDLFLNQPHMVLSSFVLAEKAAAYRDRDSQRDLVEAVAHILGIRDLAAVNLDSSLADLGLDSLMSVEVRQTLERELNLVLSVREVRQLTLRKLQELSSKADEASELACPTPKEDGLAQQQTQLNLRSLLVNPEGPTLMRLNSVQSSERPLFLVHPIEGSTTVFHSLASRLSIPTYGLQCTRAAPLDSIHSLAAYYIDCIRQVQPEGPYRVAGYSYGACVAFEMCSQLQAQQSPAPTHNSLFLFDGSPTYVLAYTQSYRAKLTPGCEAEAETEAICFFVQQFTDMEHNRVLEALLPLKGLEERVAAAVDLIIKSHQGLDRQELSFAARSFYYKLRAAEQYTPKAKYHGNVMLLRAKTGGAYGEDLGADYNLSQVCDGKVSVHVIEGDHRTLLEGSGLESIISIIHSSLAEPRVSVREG
RanGTP-Imp inh – inhibitors of RanGTP-importin-beta interaction, primary screen, biochemical, FRET, CFP-Ran, YFP-importin-beta, homogeneous | cell-free CFP-Ran/YFP-importin-beta FRET ratio | inhibition, % (no concentration beside the values) | 300,000 compounds, 1.1% hits;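 active = more than half of the replicate wells show a fall in the fluorescence ratio signal beyond about 16%, limit read from the data, passing the limit was not always enough; inconclusive = exactly half of the replicate wells pass the set limit; inactive = fewer than half of replicates pass the limit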
Runt-CBFb FRET – Runt domain-CBFb interaction inhibition | Q01196+Q13951 | Cerulean-Runt/Venus-CBFb FRET ratio 530/480, 1 h | inhibition, % at 20 µM | 220,000 compounds, 0.46% hits | AID 1496;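 active = inhibition over about 50% at 20 µM in the single-dose screen, limit read from the data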
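Buffer or medium: Tris pH 7.5 buffer with BSA. Assay system: Cerulean-labeled Runt domain protein. Amount: each fluorescent fusion protein 100 nM. Read-out basis: loss of energy transfer signal. Incubation: 1 h compound exposure, room temperature. Probe or stimulus: Venus-CBFb binding partner, 100 nM. Detection: FRET, excitation 422 nm, emission at 530 and 480 nm.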
Runt-SMMHC FRET – Runt domain-CBFb-SMMHC interaction inhibition; Q01196+Q13951; Cerulean-Runt/Venus-CBFb-SMMHC FRET ratio 530/480, 1 h; inhibition, % at 20 µM; 220,000 compounds, 0.74% hits; AID 1434;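 active = mean inhibition across duplicate retests at 20 µM reaching about 50%, limit read from the data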;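 note: inhibitors lower the FRET ratio by blocking Runt binding to CBFb-SMMHC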
FAS-TE conf – FAS thioesterase (human) inhibition, confirmation; shares compounds with FAS TE block; recombinant FAS-TE, OMFH fluorogenic substrate, fluorescence; inhibition, % at 15 µM; 2,300 compounds, 45% hits;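 active = compounds inhibiting the enzyme by at least 50% at 15 µM in any one of the replicates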
Each line names hits and unclear results; the compound was inactive in the other large screens (follow-up assays come after a bar, where shown). Shown are actives, neighbours in structure and some others; about 2.1% of the full set was active somewhere.

NNC(=O)C1=NOC2COC3(CCN(c4ncccn4)CC3)OCC12 (stereo unspecified)	none
COc1ccc(Nc2c3c(c(C#N)c4nc5ccccc5n24)CCC3)cc1	none (no result: Runt-CBFb FRET)
Cc1ccc2nc(-c3sc4nc(C)ccc4c3N)[nH]c2c1	none
CSC1=NCCN1C(=O)c1c(-c2c(F)cccc2Cl)noc1C	none
Cc1ccc(-c2noc(N=O)c2NO)cc1	none
CCOC(=O)c1sc(NC(=O)c2ccc(S(=O)(=O)N3CCCCC3)cc2)nc1-c1ccccc1	FAS TE block 65.2 | FAS-TE conf inactive
O=[N+]([O-])c1ccc(Sc2n[nH]c(-c3ccccc3)n2)nc1	FAS TE block 51.8 | FAS-TE conf 63.8
O=C(c1ccc2c(c1)OCO2)N1CCC2(CC1)Oc1ccc(F)cc1C(=O)C21CC(c2ccccc2)=NO1 (stereo unspecified)	FAS TE block 67 | FAS-TE conf inactive
CC(C)(C)OC(=O)N[C@@H](Cc1ccccc1)c1nnc(S(=O)(=O)Cc2cccc(F)c2)o1	none (no result: FAS TE block)
CCOc1ccc(-n2c(SCC(=O)Nc3ccc4c(c3)OCCO4)nc3c(c2=O)SCC3)cc1	FAS TE block 62.1 (no result: RanGTP-Imp inh) | FAS-TE conf inactive
COc1ccccc1/C=C(\NC(=O)c1ccc(OC)c(OC)c1)C(=O)Nc1cccc([N+](=O)[O-])c1	FAS TE block 87.8 | FAS-TE conf 43.7
CN(C)CCNc1nc2sc3c(c2c(=O)n1CCc1ccccc1)CCCCC3	FAS TE block 59.8 | FAS-TE conf 56.1
COc1ccc(NC(=O)Nc2cccc3c2O[C@H](CN(C)C(=O)Nc2ccc(C(F)(F)F)cc2)[C@@H](C)CN([C@H](C)CO)C3=O)cc1	FAS TE block 52 (no result: Calpain2 inh, RanGTP-Imp inh, Runt-CBFb FRET, Runt-SMMHC FRET) | FAS-TE conf 56
COc1cc(/C=N/NC(=O)c2ccc3ccccc3c2)ccc1Oc1ccc([N+](=O)[O-])cn1	FAS TE block 51.5 | FAS-TE conf inactive
C#Cc1ccc(CN2CCC(C(=O)Nc3ccc(Oc4ccccc4)nc3)CC2)cc1	none (no result: Calpain2 inh, Runt-CBFb FRET, Runt-SMMHC FRET)
O[C@H]1C[C@H](c2ccc(Cl)cc2)N(CC2CCCCC2)C[C@@H]1n1cc(C2CC2)nn1	FAS TE block 58.7 (no result: Calpain2 inh, RanGTP-Imp inh, Runt-CBFb FRET, Runt-SMMHC FRET) | FAS-TE conf 55.9
COc1ccc(CNC(=O)/C=C/c2cc([N+](=O)[O-])ccc2OC(F)F)cc1	FAS TE block 81.9 | FAS-TE conf 65.2
Cc1c(NC(=O)C(C)OC(=O)c2cc(-c3cccc4ccccc34)nc3ccccc23)c(=O)n(-c2ccccc2)n1C (stereo unspecified)	FAS TE block 72.9 | FAS-TE conf inactive
O=C(c1ccc(Cl)cc1)[C@@H]1[C@@H]2C(=O)N(c3ccccc3)C(=O)[C@@H]2C2c3ccccc3C=NN21 (stereo partly specified)	FAS TE block 52.3 | FAS-TE conf inactive
N#Cc1ccc(-c2cccnc2)nc1SCc1ccc(Cl)cc1Cl	FAS TE block 55.4 | FAS-TE conf inactive
CCOC(=O)c1sc(NC(=O)c2ccc(S(=O)(=O)N3CCCCCC3)cc2)nc1-c1ccccc1	none
CCCN1C(C)C(C(=O)OCC)=CN(Cc2cccc(I)c2)S1(=O)=O (stereo unspecified)	none (no result: Calpain2 inh, RanGTP-Imp inh, Runt-CBFb FRET, Runt-SMMHC FRET)
CC1CCc2c(sc3nc(CN4CCN(S(=O)(=O)c5ccccc5[N+](=O)[O-])CC4)[nH]c(=O)c23)C1 (stereo unspecified)	FAS TE block 90.6 | FAS-TE conf 50.3
O=C(CCc1ccccc1)Nc1cccc(S(=O)(=O)N2CCOCC2)c1	none (no result: Calpain2 inh, RanGTP-Imp inh, Runt-CBFb FRET, Runt-SMMHC FRET)
COc1ccc(-n2cc(C(=O)Nc3cc([N+](=O)[O-])ccc3OC)c3ccccc3c2=O)cc1	FAS TE block 55.4 | FAS-TE conf inactive
O[C@@H]1C[C@H](c2ccc(Cl)cc2)N(CC2CCCCC2)C[C@H]1n1cc(C2CC2)nn1	none (no result: Calpain2 inh, RanGTP-Imp inh, Runt-CBFb FRET, Runt-SMMHC FRET)
O=C(O)C1CCN(C(=O)CSc2nc3ccccc3s2)CC1	none
COc1ccccc1C(=O)Nc1ccc(C(=O)O)cc1	none
Cc1[nH][nH]c(=O)c1C(c1ccc(-c2cccc(Cl)c2)o1)c1c(C)[nH][nH]c1=O	FAS TE block 54.2 | FAS-TE conf inactive
O=[N+]([O-])c1ccc(NC(=S)NCCc2ccccc2)cc1	FAS TE block 53.2 | FAS-TE conf 38.2
O=C(O)c1cc(NN=Nc2ccc(Br)cc2)cc([N+](=O)[O-])c1	Calpain2 inh 60.3, FAS TE block 69.0 | FAS-TE conf 74.8
C[C@@H]1[C@H](O)C[C@@]23COC(=O)C2=CCC[C@@H]3[C@@]1(C)CC/C(=C/CO)CO	none (no result: Calpain2 inh, RanGTP-Imp inh, Runt-CBFb FRET, Runt-SMMHC FRET)
CC(C)C(NC(=O)C12CC3CC(CC(C3)C1)C2)C(=O)N/N=C/C1=C(N2CCOCC2)C(=C\c2ccc([N+](=O)[O-])cc2)/CC1 (stereo unspecified)	FAS TE block 78.7 | FAS-TE conf inactive
CCOc1ccc(-c2csc(NNC3=NCCCCC3)n2)cc1	none
CC(CCc1ccccc1)NC(=O)COC(=O)c1cc(NS(=O)(=O)c2ccc(Cl)c([N+](=O)[O-])c2)ccc1O (stereo unspecified)	FAS TE block 54.6 | FAS-TE conf 61.7
COC(=O)c1cc(C(=O)Nc2nnc(CC(C)(C)C)s2)cc([N+](=O)[O-])c1	FAS TE block 52.5 | FAS-TE conf 58.7
CC(C)(C)NC(=O)NC(=O)CSc1ncccn1	none
CC(=O)Nc1ccc(N=c2cc([N+](=O)[O-])cc(Cl)n2O)cc1	none (no result: Calpain2 inh, Runt-CBFb FRET, Runt-SMMHC FRET)
Cc1cccc(CC(=O)NCC(=O)NCc2cc(=O)n(C)c(=O)n2C)c1	none (no result: Calpain2 inh, Runt-CBFb FRET, Runt-SMMHC FRET)
O=[N+]([O-])c1ccc(NC(=S)NCCc2ccc(Cl)cc2)cc1	Calpain2 inh 67.7, FAS TE block 50.9 | FAS-TE conf inactive
CC(c1ccccc1)n1c(SCC(=O)N2CC(=O)Nc3ccccc32)nc2ccccc2c1=O (stereo unspecified)	FAS TE block 56 | FAS-TE conf inactive
Cc1ccc(S(=O)(=O)N2CCN(c3nn(C)c(=O)n(C)c3=O)CC2)cc1C	none (no result: Calpain2 inh, RanGTP-Imp inh, Runt-CBFb FRET, Runt-SMMHC FRET)
COc1ccc(-c2cc3cc(OC)c(OC)cc3c(C)n2)cc1	none
Cc1ccc2[nH]c3c(c2c1)CCCC3NCCO (stereo unspecified)	none (no result: Calpain2 inh, Runt-CBFb FRET, Runt-SMMHC FRET)
Cc1ccc(NC(=O)/C(=C\c2ccc([N+](=O)[O-])cc2)NC(=O)c2ccccc2)cc1	none
O=C1CCC(C(=O)N2CCCCCC2)CN1Cc1cccc(C(F)(F)F)c1 (stereo unspecified)	none (no result: Calpain2 inh, Runt-CBFb FRET, Runt-SMMHC FRET)
Cc1cccc(-c2ccc3c(c2)C2CC3CCN2C)c1 (stereo unspecified)	none (no result: Calpain2 inh, RanGTP-Imp inh, Runt-CBFb FRET, Runt-SMMHC FRET)
O=C(NCCc1cccc(Cl)c1)c1cc([N+](=O)[O-])ccc1Cl	FAS TE block 63.6 | FAS-TE conf inactive
C/C=C/C=C/C(=O)OC(C)C(=O)Nc1cc([N+](=O)[O-])ccc1OC (stereo unspecified)	FAS TE block 73.0, RanGTP-Imp inh inconclusive | FAS-TE conf 59.6
